Measurements reported in ChEMBL document CHEMBL1926580, “Identification and development of 2,5-disubstituted oxadiazole as potential candidate for treatment of XDR and MDR tuberculosis” (2012).
Values after ≈ are worked out from the molar mass of the structure shown.

Columns and labels:
BHK-21 = experiment: Cytotoxicity against hamster BHK21 cells after 5 days; assay type: functional; conditions: Mesocricetus auratus, BHK-21, 120 h
Procedure, shortened: (§1)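 HepG2 and BHK21 cells were seeded, incubated 24 h at 37 °C, then exposed to twofold serial dilutions of compound. The value is CC50 (50% cytotoxic concentration), from at least two independent assays.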

HepG2 = experiment: Cytotoxicity against human HepG2 cells after 5 days; assay type: functional; conditions: HepG2, 120 h; procedure, shortened: as §1
[1] = system: Mycobacterium tuberculosis; experiment: Antitubercular activity against Mycobacterium tuberculosis H37Rv ATCC 27294 assessed as intracellular ATP level after 5 days by luminescence assay; assay type: functional
Procedure, shortened: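 Growth inhibition of M. tuberculosis H37Rv reported as MIC50. Compounds were dissolved in 90% DMSO (stock), twofold serially diluted in duplicate to 10 concentrations, and spotted into 384-well plates. Assays were run at least twice.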

[2] = system: Mycobacterium tuberculosis; experiment: Antimycobacterial activity against Mycobacterium tuberculosis TN2524 assessed as intracellular ATP level after 5 days by luminescence assay; assay type: functional; conditions: TN2524, 120 h
[3] = system: Mycobacterium tuberculosis; experiment: Antimycobacterial activity against Mycobacterium tuberculosis TN1008 assessed as intracellular ATP level after 5 days by luminescence assay; assay type: functional; conditions: TN1008, 120 h
[4] = system: Mycobacterium tuberculosis; experiment: Antimycobacterial activity against Mycobacterium tuberculosis W4 assessed as intracellular ATP level after 5 days by luminescence assay; assay type: functional; conditions: W4, 120 h
[5] = system: Mycobacterium tuberculosis; experiment: Antimycobacterial activity against Mycobacterium tuberculosis TN1051 assessed as intracellular ATP level after 5 days by luminescence assay; assay type: functional; conditions: TN1051, 120 h
[6] = system: Mycobacterium tuberculosis; experiment: Antimycobacterial activity against Mycobacterium tuberculosis TN1037 assessed as intracellular ATP level after 5 days by luminescence assay; assay type: functional; conditions: TN1037, 120 h
[7] = system: Mycobacterium tuberculosis; experiment: Antimycobacterial activity against clinical isolate Mycobacterium tuberculosis TN994 assessed as intracellular ATP level after 5 days by luminescence assay; assay type: functional; conditions: TN994, 120 h
[8] = system: Mycobacterium tuberculosis; experiment: Antimycobacterial activity against Mycobacterium tuberculosis AH9584 assessed as intracellular ATP level after 5 days by luminescence assay; assay type: functional; conditions: AH9584, 120 h
[9] = system: Mycobacterium tuberculosis; experiment: Antimycobacterial activity against Mycobacterium tuberculosis TN3183 assessed as intracellular ATP level after 5 days by luminescence assay; assay type: functional; conditions: TN3183, 120 h
[10] = system: Mycobacterium tuberculosis; experiment: Antimycobacterial activity against Mycobacterium tuberculosis TN1040 assessed as intracellular ATP level after 5 days by luminescence assay; assay type: functional; conditions: TN1040, 120 h
[11] = system: Mycobacterium tuberculosis; experiment: Antimycobacterial activity against Mycobacterium tuberculosis TN913 assessed as intracellular ATP level after 5 days by luminescence assay; assay type: functional; conditions: TN913, 120 h
[12] = system: Mycobacterium tuberculosis; experiment: Antimycobacterial activity against Mycobacterium tuberculosis BE11677 assessed as intracellular ATP level after 5 days by luminescence assay; assay type: functional; conditions: BE11677, 120 h
[13] = system: Mycobacterium tuberculosis; experiment: Antimycobacterial activity against Mycobacterium tuberculosis TN4259 assessed as intracellular ATP level after 5 days by luminescence assay; assay type: functional; conditions: TN4259, 120 h
[14] = system: Mycobacterium tuberculosis; experiment: Antimycobacterial activity against Mycobacterium tuberculosis TN1082 assessed as intracellular ATP level after 5 days by luminescence assay; assay type: functional; conditions: TN1082, 120 h
[15] = system: Mycobacterium tuberculosis; experiment: Antimycobacterial activity against Mycobacterium tuberculosis TN2351 assessed as intracellular ATP level after 5 days by luminescence assay; assay type: functional; conditions: TN2351, 120 h
[16] = system: Mycobacterium tuberculosis; experiment: Antimycobacterial activity against Mycobacterium tuberculosis TN3979 assessed as intracellular ATP level after 5 days by luminescence assay; assay type: functional; conditions: TN3979, 120 h
[17] = system: Mycobacterium tuberculosis; experiment: Antimycobacterial activity against clinical isolate of Mycobacterium tuberculosis TN675 assessed as intracellular ATP level after 5 days by luminescence assay; assay type: functional; conditions: TN675, 120 h
[18] = system: Mycobacterium tuberculosis; experiment: Antimycobacterial activity against Mycobacterium tuberculosis E8133 assessed as intracellular ATP level after 5 days by luminescence assay; conditions: E8133, 120 h
[19] = Mycobacterium tuberculosis, H37Rv ATCC 27294, 120 h

SMILES	CC50 (BHK-21) [µM]	CC50 (HepG2) [µM]	MBC90 [1] [µM]	MIC50 [1, 19] [µM]	also measured
ClCCCSc1nnc(COc2ccc(Cl)cc2Cl)o1	> 50	> 50	2.5 (≈ 0.884 µg/mL)	0.65 (≈ 0.23 µg/mL)	
CCCSc1nnc(COc2ccc(Cl)cc2Cl)o1	13.8	19.3	2.5 (≈ 0.798 µg/mL)	0.63 (≈ 0.201 µg/mL)	
O=C(CCl)Sc1nnc(COc2ccc(Cl)cc2Cl)o1				> 20	
ClCCCSc1nnc(Cc2ccc(Cl)cc2Cl)o1	> 50	> 50	5 (≈ 1.69 µg/mL)	1.42 (≈ 0.479 µg/mL)	
CCCSc1nnc(Cc2ccc(Cl)cc2Cl)o1	> 50	> 50	5 (≈ 1.52 µg/mL)	1.19 (≈ 0.361 µg/mL)	
O=C(CCl)Sc1nnc(Cc2ccc(Cl)cc2Cl)o1				9.67 (≈ 3.26 µg/mL)	
O=[N+]([O-])c1cccc(OCc2nnc(SCCCCl)o2)c1	> 50	> 50		11.7 (≈ 3.86 µg/mL)	
CCCSc1nnc(COc2cccc([N+](=O)[O-])c2)o1	> 50	> 50		8.52 (≈ 2.52 µg/mL)	
O=C(CCl)Sc1nnc(COc2cccc([N+](=O)[O-])c2)o1				> 20	
O=[N+]([O-])c1cccc(Cc2nnc(SCCCCl)o2)c1	> 50	> 50		7.48 (≈ 2.35 µg/mL)	
CCCSc1nnc(Cc2cccc([N+](=O)[O-])c2)o1	> 50	> 50		6.81 (≈ 1.9 µg/mL)	
O=C(CCl)Sc1nnc(Cc2cccc([N+](=O)[O-])c2)o1				> 20	
NNC(=O)c1ccncc1 [ISONIAZID]				0.03 (≈ 0.00411 µg/mL)	MIC [2]: 0.06 µg/mL (≈ 0.438 µM); MIC [3]: 0.06 µg/mL (≈ 0.438 µM); MIC [4]: 0.03 µg/mL (≈ 0.219 µM); MIC [5]: 0.03 µg/mL (≈ 0.219 µM); MIC [6]: 0.03 µg/mL (≈ 0.219 µM); MIC [7]: 0.03 µg/mL (≈ 0.219 µM); MIC [8]: 0.19 µg/mL (≈ 1.39 µM); MIC [9]: 0.03 µg/mL (≈ 0.219 µM); MIC [10]: 0.03 µg/mL (≈ 0.219 µM); MIC [11]: 0.03 µg/mL (≈ 0.219 µM); MIC [12]: 0.2 µg/mL (≈ 1.46 µM); MIC [13]: 0.03 µg/mL (≈ 0.219 µM); MIC [14]: 0.03 µg/mL (≈ 0.219 µM); MIC [15]: 0.06 µg/mL (≈ 0.438 µM); MIC [16]: 0.06 µg/mL (≈ 0.438 µM); MIC [1, 19]: 0.03 µg/mL (≈ 0.219 µM); MIC [17]: 0.03 µg/mL (≈ 0.219 µM); MIC [18]: 0.08 µg/mL (≈ 0.583 µM)
